Calls of active or inactive are those of the source. The calls are words filed in the database; no cut-off is given here.
Assays:
[1] = test system: A549; experiment: Antiproliferative activity against human A549 cells after 72 hrs by (3-(4,5-dimethylthiazol-2-yl)-2,5-diphenyltetrazolium bromide test; type: functional, cell-based; conditions: A549, 72 h
[2] = test system: HeLa; experiment: Induction of cell cycle arrest in human HeLa cells assessed as increase in cyclin B expression at 250 nM after 24 hrs by Western blot analysis; type: functional, cell-based
Outline: (§1)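 HeLa cells treated 24 or 48 h. Lysates cleared at 15000g, and 10 μg protein run on 7.5–15% SDS-PAGE and blotted to PVDF. Membranes blocked in 5% BSA and probed for cyclin B, p-cdc2 Tyr15 and cdc25c, then detected with peroxidase secondary and ECL. Blots stripped and reprobed for β-actin as loading control.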

[3] = test system: MCF7; experiment: Antiproliferative activity against human MCF7 cells after 72 hrs by (3-(4,5-dimethylthiazol-2-yl)-2,5-diphenyltetrazolium bromide test; type: functional, cell-based; conditions: MCF7, 72 h
[4] = test system: HeLa; experiment: Induction of cell cycle arrest in human HeLa cells assessed as increase in cyclin B expression at 100 nM after 24 hrs by Western blot analysis; type: functional, cell-based; outline: as §1
[5] = Antiproliferative activity against human HL60 cells after 72 hrs by (3-(4,5-dimethylthiazol-2-yl)-2,5-diphenyltetrazolium bromide test; type: functional, cell-based; conditions: HL-60, 72 h
Outline: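 Jurkat, RS4;11 and HL-60 cells grown in RPMI-1640; MCF-7, A549, HeLa and HT-29 cells grown in DMEM; both media with 10% FBS and penicillin/streptomycin. 8 × 10^3 cells per well were preincubated 18 h at 37 °C, 5% CO2, then exposed 72 h to a concentration range (DMSO ≤0.25%). Read-out was MTT; IC50 was taken against cells given the maximum DMSO. Mean ± SE of at least three experiments.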

[6] = test system: HT-29; experiment: Antiproliferative activity against human HT-29 cells after 72 hrs by (3-(4,5-dimethylthiazol-2-yl)-2,5-diphenyltetrazolium bromide test; type: functional, cell-based; conditions: HT-29, 72 h
[7] = test system: HeLa; experiment: Induction of cell cycle arrest in human HeLa cells assessed as increase in p-cdc2 Tyr15 expression at 250 nM after 24 hrs by Western blot analysis; type: functional, cell-based; outline: as §1
[8] = test system: HeLa; experiment: Induction of apoptosis in human HeLa cells assessed as increase in proportion of cells with depolarized mitochondria after 24 to 48 hrs by JC1 staining based flow cytometry; type: functional, cell-based; conditions: TDE = time-dependent effect
Outline: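 HeLa cells treated 24 or 48 h, then stained with JC-1. Cells with depolarized mitochondria quantified by flow cytometry. Three independent experiments.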

[9] = target: Tubulin (Bos taurus) (UniProt Q6B856+Q862L2+Q862F3); experiment: Displacement of [3H]colchicine from bovine brain tubulin at 5 uM after 20 mins by scintillation counting analysis
Outline: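 Reaction mixtures held 1 μM tubulin, 5 μM [3H]colchicine and 5 μM test compound. Inhibition of radiolabelled colchicine binding was reported as percent inhibition.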

[10] = test system: HeLa; experiment: Effect on phosphatase cdc25 expression in human HeLa cells at 100 to 250 nM after 24 to 48 hrs by Western blot analysis; type: functional, cell-based; outline: as §1
[11] = test system: HUVEC; experiment: Cytotoxicity against HUVEC cells at 5 to 25 nM; type: cell-based; conditions: human, 0.025 µM
[12] = test system: Mus musculus; experiment: In vivo antitumor activity against mouse BNL 1ME A.7R.1 cells allografted in Balb/c mouse assessed as reduction in tumor growth at 10 mg/kg, ip up to 8 days relative to vehicle treated control; type: functional, organism-based; design: dose 10 mg/kg
Outline: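 Male Balb/c mice (8 weeks old) implanted s.c. in the dorsal region with 10^7 BNL 1ME A.7R.1 cells in PBS. Dosed i.p. daily from the second day at 5 or 10 mg/kg, in vehicle of 0.9% NaCl with 5% PEG 400 and 0.5% Tween 80 (7 μL/g). Tumors measured daily with calipers for 7 days, volume = AB²/2. Five mice per group.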

[13] = test system: Chorioallantoic membrane; experiment: Antivascular activity in chick embryo chorioallantoic membrane (CAM) assessed as inhibition of FGF-induced blood vessel formation at 1 pmol/egg by microscopically measured on day 11; type: functional, tissue-based; conditions: Gallus gallus
Outline: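 CAM assay: alginate sponges carrying FGF plus compound (0.1–1.0 pmol per pellet) grafted onto the CAM of fertilized chicken eggs on day 11 of development. Blood vessels converging toward the implant counted under a stereomicroscope at 5× after 72 h (day 14). At least six eggs per group.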

[14] = test system: Chorioallantoic membrane; experiment: Induction of blood vessel formation in chick embryo chorioallantoic membrane (CAM) at 100 pmol/egg; type: functional, tissue-based; conditions: Gallus gallus
[15] = test system: HUVEC; experiment: Antivascular activity in HUVEC assessed as distruption of capillary like tube formation at 5 to 25 nM after 3 hrs by matrigel assay; type: functional, cell-based; conditions: Homo sapiens
Outline: (§2)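 Tube-disruption assay: HUVECs (passages 1–6) plated on gelled Matrigel and allowed 6 h to form capillary-like networks. Compound then added to the preformed networks for 1 or 3 h. Five fields per well photographed. Area covered, total network length, mesh number and branching points measured as percent change from complete-medium controls. Three independent experiments.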

[16] = test system: HUVEC; experiment: Antivascular activity in HUVEC assessed as inhibition of endothelial cell migration to tumor site at 25 nM after 6 hrs by wound-healing assay; type: functional, cell-based; conditions: Homo sapiens
Outline: (§3)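 Scratch assay: confluent HUVEC monolayer on 0.1% collagen I wounded with a pipette tip and washed with PBS. Cells treated with compound and photographed at set times. Wound width measured in four areas and compared with the initial width to give gap closure. Three independent experiments.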

[17] = test system: HUVEC; experiment: Antivascular activity in HUVEC assessed as inhibition of endothelial cell migration to tumor site at 5 nM after 24 hrs by wound-healing assay; type: functional, cell-based; conditions: Homo sapiens; outline: as §3
[18] = Antivascular activity in mouse B16-BL6 cells allografted in C57/BL6 mouse assessed as reduction blood vessel formation in tumor measured at 30 mg/kg, ip after 24 hrs; type: functional; conditions: route intraperitoneal
Outline: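 C57BL/6 mice (6 weeks old) given 10^5 BL6-B16 melanoma cells s.c. in the dorsolateral flank in PBS. At 300 mm3 tumor volume, single i.p. dose of 30 mg/kg in DMSO. Tumors harvested 24 h later, frozen in OCT and cut into 4–5 μm sections. CD31-positive vessels counted in 5 fields per section (40× objective). Five mice per group.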

[19] = test system: HUVEC; experiment: Antivascular activity in HUVEC assessed as distruption of capillary like tube formation at 5 to 25 nM after 1 hr by matrigel assay; type: functional, cell-based; conditions: Homo sapiens; outline: as §2
[20] = test system: Mus musculus; experiment: In vivo antitumor activity against mouse BNL 1ME A.7R.1 cells allografted in Balb/c mouse assessed as reduction in tumor growth at 5 mg/kg, ip up to 8 days relative to vehicle treated control; type: functional, organism-based; design: dose 5 mg/kg
Outline: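 Male Balb/c mice, 8 weeks old, received 10^7 BNL 1ME A.7R.1 cells in 200 μL PBS subcutaneously in the dorsal region. Mice were randomised into groups of 5 and dosed ip daily from day 2. Vehicle was 0.9% NaCl with 5% PEG 400 and 0.5% Tween 80, at 7 μL/g. Tumours were measured daily by caliper for 7 days; V = AB²/2.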

Structure (SMILES)	IC50 [1]	Activity [2]	IC50 [3]	Activity [4]	IC50 [5]	IC50 [6]	Activity [7]	Activity [8]	inhibition [9]	Activity [10]	Activity [11]	Activity [12]	inhibition [13]	Activity [14]	Activity [15]	Activity [16]	Activity [17]	inhibition in vivo at 30 mg/kg [18]	Activity [19]	Activity [20]
CCOC(=O)c1oc2cc(OC)ccc2c1Nc1cc(OC)c(OC)c(OC)c1	36 nM	Active	25 nM	Active	24 nM	17 nM	Active	tde	74%	inactive										
COC(=O)c1oc2cc(OC)ccc2c1Nc1cc(OC)c(OC)c(OC)c1	9 nM	Active	27 nM	Active	5 nM	3 nM	Active	tde	83%	inactive	Non-toxic	Active	Active	inactive	Active	Active	Active	20%	Active	inactive

Source: ChEMBL document CHEMBL3425408, “Design, synthesis, in vitro, and in vivo anticancer and antiangiogenic activity of novel 3-arylaminobenzofuran derivatives targeting the colchicine site on tubulin” (J Med Chem, 2015)
